Measured values from different studies.
Each line is one published result; the experiments were not run side by side.

SMILES	cell line	read-out	mode	method	time	setting	IC50 [µM]
CCSC(=O)c1ncn2c(=O)n(C)nnc12	D54	cell growth or viability		resazurin	7 days		8
COc1cccc2c1C(=O)c1c(O)c3c(c(O)c1C2=O)C[C@@](O)(C(=O)CO)C[C@@H]3O[C@H]1C[C@H](N)[C@H](O)[C@H](C)O1	CHO-K1	cell growth or viability		MTT	72 h		2.5
C/C(=N\O)c1ccc(-c2cccc(O)c2)c(Cl)c1O	NCI-H1299	cell growth or viability		MTT	48 h		17.8
COc1ccccc1CCNCC(O)COc1cccc2[nH]c3ccccc3c12 (stereo not shown)	NCI-H1299	cell growth or viability		CCK-8	72 h		15.2
Nc1ccccc1-c1nc2cnccn2c1NC1CCCCC1	Vero	cell growth or viability		MTT	48 h		75
O=C(/C=C(O)/C=C/c1ccccn1)/C=C/c1c[nH]c2ccccc12	CHO-K1	cell growth or viability		MTT	72 h		22.3
O=C1C=C(/C=C/c2cccnc2)N(CCCO)C(c2cccnc2)C1 (stereo not shown)	CHO-K1	cell growth or viability		MTT	72 h		> 75
COc1ccccc1NCC(O)COc1cccc2[nH]c3ccccc3c12 (stereo not shown)	NCI-H1299	cell growth or viability		CCK-8	72 h		> 100
O=C(/C=C(O)/C=C/c1ccc[nH]1)/C=C/c1ccc[nH]1	CHO-K1	cell growth or viability		MTT	72 h		6.9
CCN(CC)C(=O)c1ncn2c(=O)n(C)nnc12	D54	cell growth or viability		resazurin	7 days		13
CCCNc1nc(NCCC)nc(Nc2ccc(Br)cc2)n1	SK-BR-3	cell growth or viability		SRB	72 h		22.5
C[C@@H](Oc1cc(-c2cnn(C3CCNCC3)c2)cnc1N)c1c(Cl)ccc(F)c1Cl	Rh30	cell growth or viability			72 h		0.99
O=C(/C=C(/C=C/c1cccnc1)NCCCO)/C=C/c1cccnc1	CHO-K1	cell growth or viability		SRB	72 h		> 75
O=C(/C=C(O)/C=C/c1cccnc1)/C=C/c1c[nH]c2ccccc12	CHO-K1	cell growth or viability		SRB	72 h		24.3
Nc1c(-c2ccccc2[N+](=O)[O-])nc2ccccn12	Vero	cell growth or viability		MTT	48 h		65
COc1cccc2c1C(=O)c1c(O)c3c(c(O)c1C2=O)C[C@@](O)(C(=O)CO)C[C@@H]3O[C@H]1C[C@H](N)[C@H](O)[C@H](C)O1	CHO-K1	cell growth or viability		SRB	72 h		6.2
COc1ccc(-c2nc3ccccc3n2Cc2ccccc2)cc1OC	human Rhabdomyosarcoma cell	cell growth or viability		MTT			18.4
COc1ccc2c(c1)NC(=O)CN2c1nc(C)nc2c1CCC2	M14	cell growth or viability			72 h		0.0014
COc1cc(/C=C/C(=O)/C=C(O)/C=C/c2cccc3cnccc23)ccc1O	CHO-K1	cell growth or viability		SRB	72 h		32.6
CCn1c(-c2nnc(NC(=O)c3cc4c([nH]c5ccccc54)c(-c4ccc(C)cc4)n3)s2)cc2ccccc21	HL-60	cell growth or viability		MTT	72 h		39.6
COCCCNC(=C\C(=O)/C=C/c1cccnc1)/C=C/c1cccnc1	CHO-K1	cell growth or viability		MTT	72 h		21.3
CC(C)C[C@H](NC(=O)[C@H](Cc1ccccc1)NC(=O)c1cnccn1)B(O)O	MKN-45	cell growth or viability		ATP luminescence			0.014
O=C(/C=C(/C=C/c1cccnc1)NCCO)/C=C/c1cccnc1	CHO-K1	cell growth or viability		MTT	72 h		> 75

SMILES	cell line	read-out	mode	method	time	setting	IC50 [µM]
Cc1cc(Nc2ncc(Cl)c(Nc3ccccc3S(=O)(=O)C(C)C)n2)c(OC(C)C)cc1C1CCNCC1	Rh30	cell growth or viability			72 h		0.64
COc1cc(/C=C/C(=O)CC(=O)/C=C/c2ccc(O)c(OC)c2)ccc1O	CHO-K1	cell growth or viability		SRB	72 h		38.8
O=C(O)Cc1ccccc1Nc1c(Cl)cccc1Cl	RAW264.7	NO release	inhibitor			LPS-stimulated	54.7
COc1ccccc1OCCN(C)CC(O)COc1cccc2[nH]c3ccccc3c12 (stereo not shown)	NCI-H1299	cell growth or viability		CCK-8	72 h		39.5
CCOc1cc(-c2nc3ccccc3[nH]2)ccc1O	human Rhabdomyosarcoma cell	cell growth or viability		MTT	48 h		29.4
COc1cc(Nc2nccc(-c3cnn4nc(OC)ccc34)n2)cc(C(F)(F)F)c1	MKN-45	cell growth or viability		ATP luminescence			1.4
COc1cc(/C=C/c2cc(/C=C/c3ccncc3)[nH]n2)ccc1O	CHO-K1	cell growth or viability		SRB	72 h		41.8
COc1ccccc1OCCNCC(O)COc1cccc2[nH]c3ccccc3c12 (stereo not shown)	NCI-H1299	cell growth or viability		CCK-8	72 h		32.4
O=[N+]([O-])c1ccc(-c2nc3ccccc3[nH]2)cc1	human Rhabdomyosarcoma cell	cell growth or viability		MTT	48 h		23.4
Nc1ccc(-c2nc3cnccn3c2N)cc1	Vero	cell growth or viability		MTT	48 h		96
COc1cc(/C=C/C(=O)/C=C(O)/C=C/c2c[nH]c3ccccc23)ccc1O	CHO-K1	cell growth or viability		MTT	72 h		26.4
CCOc1ccc(-c2nc3ccccc3n2Cc2ccccc2)cc1	human Rhabdomyosarcoma cell	cell growth or viability		MTT			48.6
NS(=O)(=O)OC[C@@H]1C[C@@H](n2ccc3c(N[C@H]4CCc5ccccc54)ncnc32)C[C@@H]1O	NCI-H1299	cell growth or viability		CCK-8	72 h		0.9
COc1cc(/C=C/C(=O)CC(=O)/C=C/c2ccc(O)c(OC)c2)ccc1O	CHO-K1	cell growth or viability		MTT	72 h		21.3
Cc1ccc2nc(-c3c(F)cccc3Cl)[nH]c2c1	human Rhabdomyosarcoma cell	cell growth or viability		MTT	48 h		45.1
NNc1nc(NCc2ccccc2)nc(Nc2ccc(Br)cc2)n1	SK-BR-3	cell growth or viability		SRB	72 h		> 30
Cc1ccc2nc(-c3ccc(F)cc3)n(Cc3ccccc3)c2c1	human Rhabdomyosarcoma cell	cell growth or viability		MTT			35.1
CCCCN(CCCC)C(=O)c1ncn2c(=O)n(C)nnc12	D54	cell growth or viability		resazurin	7 days		11
COc1ccccc1/C=C/CNCC(O)COc1cccc2[nH]ccc12 (stereo not shown)	NCI-H1299	cell growth or viability		CCK-8	72 h		23.1
c1ccc2[nH]c(-c3ccncc3)nc2c1	human Rhabdomyosarcoma cell	cell growth or viability		MTT	48 h		31.2
COc1cc(/C=C/C(=O)/C=C(O)/C=C/c2ccccn2)ccc1O	CHO-K1	cell growth or viability		SRB	72 h		30.9
O=C(/C=C(O)/C=C/c1cccnc1)/C=C/c1cccnc1	CHO-K1	cell growth or viability		SRB	72 h		10.5
Cc1ccc2nc(-c3ccccc3O)[nH]c2c1	human Rhabdomyosarcoma cell	cell growth or viability		MTT	48 h		6.76
